The results in this text go back to publication PMC3019337 (ChemMedChem, 2010).

What all share (assay): stopped-flow CO2 hydration assay
Format in all cases: biochemical

One test concerns the target hCA IV (Homo sapiens, UniProt P22748). The method in brief: (§1)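 Enzyme-catalysed CO2 hydration was followed by stopped-flow at 557 nm with 0.2 mM phenol red in 20 mM HEPES pH 7.5 and 20 mM Na2SO4. Initial rates were taken over 10–100 s at five CO2 levels (1.7–17 mM). Enzyme was preincubated 15 min at room temperature with six inhibitor concentrations (100 µM–0.1 nM). Uncatalysed rate was subtracted; Ki came from nonlinear least squares, mean of ≥3 determinations.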

In the next test the target is hCA II (Homo sapiens, UniProt P00918). The method in brief: as §1
In the next test the target is hCA VB (Homo sapiens, UniProt Q9Y2D0). A digest of the protocol:
as §1

The next test has as its target hCA XIII (Homo sapiens, UniProt Q8N1Q1). The method in brief:
as §1

Another test deals with hCA XII (Homo sapiens, UniProt O43570). A digest of the protocol: as §1
hCA XII, sequence (O43570 25-354): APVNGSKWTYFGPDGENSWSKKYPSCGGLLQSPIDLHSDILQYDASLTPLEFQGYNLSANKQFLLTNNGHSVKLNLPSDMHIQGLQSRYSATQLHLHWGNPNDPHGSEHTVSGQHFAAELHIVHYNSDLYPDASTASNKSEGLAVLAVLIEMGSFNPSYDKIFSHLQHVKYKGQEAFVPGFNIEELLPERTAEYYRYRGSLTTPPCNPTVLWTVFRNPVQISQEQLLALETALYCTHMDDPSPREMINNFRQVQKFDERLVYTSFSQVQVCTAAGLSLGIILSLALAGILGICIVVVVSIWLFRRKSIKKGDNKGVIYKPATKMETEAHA
A further test concerns the target hCA I (Homo sapiens, UniProt P00915). A digest of the protocol:
as §1

The next test addresses hCA IX (Homo sapiens, UniProt Q16790). A digest of the protocol: as §1
A further test addresses hCA III (Homo sapiens, UniProt P07451). A digest of the protocol:
as §1

The target in a further test is hCA VI (Homo sapiens, UniProt P23280). The method in brief:
as §1

The target in the next test is hCA VA (Homo sapiens, UniProt P35218). The method in brief:
as §1

A further test deals with hCA VII (Homo sapiens, UniProt P43166). A digest of the protocol:
as §1

The target in a further test is T1, mCA XV (Mus musculus, UniProt Q99N23).
T1 sequence (Q99N23 19-324): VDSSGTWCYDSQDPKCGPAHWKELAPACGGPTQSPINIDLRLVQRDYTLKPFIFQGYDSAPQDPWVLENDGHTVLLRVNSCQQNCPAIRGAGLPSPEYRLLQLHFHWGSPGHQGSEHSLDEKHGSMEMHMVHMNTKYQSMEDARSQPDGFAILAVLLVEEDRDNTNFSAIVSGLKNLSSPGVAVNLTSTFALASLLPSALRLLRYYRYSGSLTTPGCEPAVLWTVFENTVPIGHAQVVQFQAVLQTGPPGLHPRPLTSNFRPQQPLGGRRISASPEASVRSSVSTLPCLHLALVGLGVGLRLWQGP
A digest of the protocol: as §1

Molecules are shown by their SMILES.

hCA III, sequence (P07451 2-260): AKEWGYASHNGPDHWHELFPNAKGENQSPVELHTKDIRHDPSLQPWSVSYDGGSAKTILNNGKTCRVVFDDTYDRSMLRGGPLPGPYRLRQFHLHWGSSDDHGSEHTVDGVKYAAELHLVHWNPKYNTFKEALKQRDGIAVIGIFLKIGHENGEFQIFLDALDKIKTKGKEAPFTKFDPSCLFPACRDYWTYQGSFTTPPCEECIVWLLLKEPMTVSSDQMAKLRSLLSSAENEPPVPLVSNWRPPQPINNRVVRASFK
hCA IV, sequence (P22748 19-284): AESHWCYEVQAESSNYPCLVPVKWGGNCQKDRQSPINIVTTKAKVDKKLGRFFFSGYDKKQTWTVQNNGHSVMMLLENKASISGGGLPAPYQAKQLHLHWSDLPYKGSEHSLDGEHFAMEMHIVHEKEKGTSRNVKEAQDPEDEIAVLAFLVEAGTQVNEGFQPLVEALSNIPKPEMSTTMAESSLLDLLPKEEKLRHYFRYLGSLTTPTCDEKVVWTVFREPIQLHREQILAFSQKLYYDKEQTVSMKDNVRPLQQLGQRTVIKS
hCA VB, sequence (Q9Y2D0 34-317): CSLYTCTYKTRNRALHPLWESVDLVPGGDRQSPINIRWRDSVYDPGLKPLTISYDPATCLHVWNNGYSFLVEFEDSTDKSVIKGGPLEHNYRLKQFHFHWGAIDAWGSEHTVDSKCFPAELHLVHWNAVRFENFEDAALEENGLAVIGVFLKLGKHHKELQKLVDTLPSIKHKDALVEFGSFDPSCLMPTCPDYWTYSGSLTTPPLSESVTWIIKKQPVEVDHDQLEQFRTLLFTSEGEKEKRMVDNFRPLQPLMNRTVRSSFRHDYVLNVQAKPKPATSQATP
hCA VI, sequence (P23280 18-308): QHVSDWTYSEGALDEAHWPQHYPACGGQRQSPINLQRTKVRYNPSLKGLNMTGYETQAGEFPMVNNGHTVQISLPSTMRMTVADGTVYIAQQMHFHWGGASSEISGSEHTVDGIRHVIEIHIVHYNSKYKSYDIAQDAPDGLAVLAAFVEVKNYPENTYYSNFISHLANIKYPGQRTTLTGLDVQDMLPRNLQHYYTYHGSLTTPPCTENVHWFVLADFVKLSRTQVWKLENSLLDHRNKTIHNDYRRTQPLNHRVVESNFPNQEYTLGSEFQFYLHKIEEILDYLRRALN
hCA I, sequence (P00915 2-261): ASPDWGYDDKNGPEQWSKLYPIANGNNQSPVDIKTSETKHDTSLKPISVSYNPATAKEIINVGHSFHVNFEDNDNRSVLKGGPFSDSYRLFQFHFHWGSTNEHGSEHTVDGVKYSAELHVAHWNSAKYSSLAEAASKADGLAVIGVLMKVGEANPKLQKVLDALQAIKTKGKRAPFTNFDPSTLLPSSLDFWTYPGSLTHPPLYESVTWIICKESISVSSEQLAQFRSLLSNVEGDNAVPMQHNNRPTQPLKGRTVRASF
hCA VII, sequence (P43166 whole entry): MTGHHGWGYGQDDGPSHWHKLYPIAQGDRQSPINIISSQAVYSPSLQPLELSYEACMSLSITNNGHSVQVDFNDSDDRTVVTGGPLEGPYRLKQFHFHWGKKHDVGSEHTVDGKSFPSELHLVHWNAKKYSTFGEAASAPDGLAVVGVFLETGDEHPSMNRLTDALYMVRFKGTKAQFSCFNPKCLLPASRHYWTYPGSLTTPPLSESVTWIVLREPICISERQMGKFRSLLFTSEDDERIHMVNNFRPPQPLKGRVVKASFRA
hCA VA, sequence (P35218 39-305): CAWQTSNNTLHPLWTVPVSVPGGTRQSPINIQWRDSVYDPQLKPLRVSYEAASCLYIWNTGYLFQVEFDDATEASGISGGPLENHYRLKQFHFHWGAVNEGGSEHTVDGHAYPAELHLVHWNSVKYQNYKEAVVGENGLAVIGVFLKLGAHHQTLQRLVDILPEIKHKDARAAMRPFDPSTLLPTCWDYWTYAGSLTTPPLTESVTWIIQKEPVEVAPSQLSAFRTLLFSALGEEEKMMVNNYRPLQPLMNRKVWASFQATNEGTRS
hCA XIII, sequence (Q8N1Q1 whole entry): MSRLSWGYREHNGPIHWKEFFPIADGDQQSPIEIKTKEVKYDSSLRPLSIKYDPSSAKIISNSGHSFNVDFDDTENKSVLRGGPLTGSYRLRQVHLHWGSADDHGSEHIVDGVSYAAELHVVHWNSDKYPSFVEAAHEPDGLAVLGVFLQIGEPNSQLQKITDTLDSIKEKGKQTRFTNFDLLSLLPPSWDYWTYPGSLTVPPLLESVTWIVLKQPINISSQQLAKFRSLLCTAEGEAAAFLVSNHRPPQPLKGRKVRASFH

As usually defined, the Ki is a dissociation constant, usually derived from enzyme kinetics or from competition with a known ligand. A higher Ki goes with a looser hold on the target. Take `On1ccccc1=S` [compound 4, 1,2-HOPTO]: the Ki on hCA IV was found to be 4.4 µM; on hCA II, 4.1 µM; at hCA VB it was 3.8 µM; on hCA XIII it was 10.8 µM; on hCA XII, 4.8 µM; at hCA I, 9.4 µM. The inhibition constant (Ki) is 9.2 µM at hCA IX; 7.5 µM on hCA III; 3.6 µM on hCA VI; 4 µM at hCA VA; 3.6 µM at hCA VII; 4.7 µM on mCA XV.

On to `Cc1occc(=S)c1O` [compound 2, thiomaltol], for which the Ki is 4.6 µM on hCA IV; 4 µM on hCA II; 4 µM on hCA VB; 10.4 µM on hCA XIII; 4.5 µM on hCA XII; 8.3 µM on hCA I. Moreover, the Ki came to 10 µM at hCA IX; 8.4 µM at hCA III; 3.2 µM on hCA VI; 4.2 µM at hCA VA; 3.6 µM on hCA VII.

As to `Cc1occc(=O)c1O` [compound 1, maltol], the Ki amounted to 4.3 µM on hCA IV; 3.6 µM on hCA II; 4.3 µM on hCA VB; 10.4 µM on hCA XIII; 4 µM at hCA XII; 9.1 µM at hCA I. Further, the inhibitory constant (Ki) at hCA IX was determined as 9.5 µM; at hCA III, 9.5 µM; at hCA VI, 3.5 µM; at hCA VA, 4.6 µM; at hCA VII, 3.4 µM; at mCA XV, 2.8 µM.
